Publication PMC8926038 (Multiple sclerosis and related disorders, 2022)
Structures can show the parent of a compound that is named as a salt.

Tests used:
[1] = tested on: C3 secretion from inflammation-induced astrocytes; assay: C3 secretion; format: cell-based, human
Outline: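 Primary human cortical astrocytes on PLL-coated plates; after 24 h, medium replaced with 50% v/v supernatant from resting or LPS (100 ng/ml) plus CD3/CD28 bead-stimulated PBMC, with test compound or matched DMSO. Screen run twice at single concentrations; titrations at 0–1000 nM (n = 3), IC50 from best-fit curves. Supernatant C3 by ELISA at 24 h, reported as % of stimulated DMSO after unstimulated subtraction.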

astrocytes = settings: in vitro pre-treatment, 25 μM, stimulation with IL1β; ref Galloway et al., 2017; cited from earlier work
[2] = doses over 400 mg/day; ref Utili et al., 1977; cited from earlier work
[3] = tested on: secretome of inflammation-induced astrocytes; format: cell-based, human; settings: SOMAscan, n = 1; for secretion of "toxic astrocyte signature" biomarkers: normalized toxic vs resting astrocytes index
[4] = tested on: human induced pluripotent stem cells (iPSCs)-differentiated astrocytes; settings: pretreatment, in the presence of inflammatory stimuli; ref Colombo et al., 2020; cited from earlier work
[5] = inflammation-induced astrocytes

COC(=O)/C=C/C(=O)OC [DMF, dimethyl fumarate]
C3 secretion by astrocytes ([1]; library screen at 100 nM): not at 100 nM | C3 secretion by astrocytes ([1]; library screen at 10 μM): inhibited | secretion of proinflammatory cytokines and oxidative stress (astrocytes): reduced

O=C1CN(/N=C/c2ccc(-c3ccc([N+](=O)[O-])cc3)o2)C(O)=N1 [Dantrolene]
inhibition of secretion of C3 ([1]; drug library screen): 77.7% | hepatotoxicity [2]: serious hepatotoxicity

CC(C)c1cc(-c2n[nH]c(=O)n2-c2ccc3c(ccn3C)c2)c(O)cc1O [Ganetespib]
secretion of proteins from astrocytes not activated by inflammatory stimuli [3]: inhibited | secretion of "toxic astrocyte signature" biomarkers [3]: strongly reduced secretion of all biomarkers

CO[C@H]1C[C@@H]2CC[C@@H](C)[C@@](O)(O2)C(=O)C(=O)N2CCCC[C@H]2C(=O)O[C@H]([C@H](C)C[C@@H]2CC[C@@H](O)[C@H](OC)C2)CC(=O)[C@H](C)/C=C(\C)[C@@H](O)[C@@H](OC)C(=O)[C@H](C)C[C@H](C)/C=C/C=C/C=C/1C [Rapamycin]
secretion of "toxic astrocyte signature" biomarkers [3]: did not have potent effect on secretion of most | secretion of CCL20, TNFAIP6 and CFB [3, 5]: elevated | secretion of CCL20 and CCL8 [3, 5]: increased | secretion of SERPINA3 [3, 5]: failed to inhibit

CCCCCCCCc1ccc(CCC(N)(CO)CO)cc1 [fingolimod]
secretion of proinflammatory cytokines [4]: reduced

CCc1cc(/C(C)=N/OCc2ccc(C3CCCCC3)c(C(F)(F)F)c2)ccc1CN1CC(C(=O)O)C1 [siponimod]
secretion of proinflammatory cytokines [4]: reduced
